MsrA act: activates bovine MsrA enzyme; purified bovine MsrA, absorbance read-out; activation, % at 10.6 µM; actives 0.3% (n = 360,000); AID 602163; in the data active = activation above about 7.5%;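 note: 0% = vehicle and 100% = reference activator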
ASAP1 GAP inh: ASAP1 ArfGAP inhibition; Q9ULH1; ASAP1-stimulated ARF1 GTP hydrolysis, GDP FP detection; inhibition, % at 16.5 µM; actives 0.19% (n = 360,000); AID 624377; in the data active = inhibition above about 25%;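 note: 0% = vehicle with enzyme and substrate and 100% = no enzyme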
MsrA inh: inhibits bovine methionine sulfoxide reductase A; purified bovine MsrA, absorbance read-out; inhibition, % at 15.5 µM; actives 0.75% (n = 360,000); AID 651718; in the data active = inhibition above about 4.5%;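 note: 0% = vehicle wells with enzyme and 100% = reference inhibitor wells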
NR1D1 modulator: Rev-erb alpha (human) modulation; P20393; actives 0.79% (n = 370,000); AID 1259318; Rev-erbα–FITC-DNA binding, fluorescence polarization, 90 min; activity, % at 10 µM;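 active = activity above about 14%, limit read from the data; passing the limit was not always enough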;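 note: 0% = DMSO wells with 35 nM protein and 100% = DMSO wells with 750 nM protein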
HGIII-sPLA2 inh: Inhibits HGIII-sPLA2 liposome hydrolysis, primary screen. AID 743126. actives 0.56% (n = 370,000). Q9NZ20. QFRET BODIPY PC-A2 liposome hydrolysis, fluorescence. inhibition, % at 12.2 µM;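 active = inhibition above mean plus 3 SD of compounds lying within the high and low control bounds, cut at about 19% in these data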;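 note: 0% = median of test compound wells and 100% = no enzyme DMSO wells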
Target sequence (Q9NZ20 whole entry, looked up): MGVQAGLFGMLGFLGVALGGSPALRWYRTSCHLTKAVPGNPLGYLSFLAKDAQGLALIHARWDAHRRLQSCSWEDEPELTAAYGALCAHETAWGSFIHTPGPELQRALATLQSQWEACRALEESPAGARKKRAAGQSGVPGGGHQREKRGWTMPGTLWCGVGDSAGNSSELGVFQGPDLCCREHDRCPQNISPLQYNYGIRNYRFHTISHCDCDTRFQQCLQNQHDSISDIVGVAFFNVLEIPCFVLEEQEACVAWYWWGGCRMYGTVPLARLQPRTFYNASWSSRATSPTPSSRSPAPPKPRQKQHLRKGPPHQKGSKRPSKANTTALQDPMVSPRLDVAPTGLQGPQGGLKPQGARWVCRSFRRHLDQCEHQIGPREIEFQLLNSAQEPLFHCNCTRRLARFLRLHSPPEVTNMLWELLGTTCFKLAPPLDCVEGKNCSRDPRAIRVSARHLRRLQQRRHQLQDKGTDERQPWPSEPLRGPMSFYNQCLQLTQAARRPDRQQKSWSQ
ARFGAP1 inhibitor: rat ARFGAP1 inhibition | actives 0.26% (n = 360,000) | Arfgap1-stimulated ARF1 GTP hydrolysis, GDP FP detection | Q62848 | inhibition, % at 16.5 µM;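 active = inhibition above a per-plate limit, mean inhibition of low control wells plus 3 SD, cut at about 25% in these data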;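 note: 0% = DMSO wells with enzyme and 100% = wells lacking Arfgap1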
Target sequence (Q62848 1-136 limits assumed): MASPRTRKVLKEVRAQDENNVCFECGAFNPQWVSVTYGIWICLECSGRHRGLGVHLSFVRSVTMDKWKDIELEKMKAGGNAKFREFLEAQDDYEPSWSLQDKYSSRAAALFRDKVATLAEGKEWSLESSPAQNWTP
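material = rat Arfgap1 catalytic domain, aa 1-136 | also added = human ARF1(Δ1-17)-GTP substrate | compound dosing = one concentration, 16.5 µM, DMSO 1.26% | times = GTP hydrolysis reaction 2 h at 25 °C | measured by = FP, GDP Alexa 633 tracer displaced from anti-GDP antibody, 620/688 nm | evaluation = percent inhibition of Arfgap1-stimulated GTP hydrolysis | replication = single well per compound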
Rev-erbA confirm: confirmation of modulators of human Rev-erb alpha DNA binding; shares compounds with NR1D1 modulator; Rev-erb alpha FITC-DNA binding, fluorescence polarization, 90 min; activation, % at 25 µM; actives 61% (n = 3,000); AID 1259319;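 active = activation at or above a set limit, or at least 3 SD above the negative control mean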;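 note: 0% = 35 nM protein with DMSO and 100% = 750 nM protein high control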
RORg counter: counter-screen for Rev-erb alpha modulators: RORgamma DNA binding; purified RORgamma protein-FITC-DNA binding, fluorescence polarization; shares compounds with NR1D1 modulator; actives 8% (n = 910); AID 1259320; IC50, µM;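 active = Compounds whose fitted half-maximal concentration for disrupting protein-DNA binding is below 10 micromolar; the record names Rev-erb in its text, so the target is in doubt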
Active calls of the source: *; i = inactive; / = not tested or not shown; ! = not active in a repeat. An excerpt weighted towards active compounds, which were near 2.7% of everything screened.

SMILES	MsrA act	ASAP1 GAP inh	MsrA inh	NR1D1 modulator	HGIII-sPLA2 inh	ARFGAP1 inhibitor	Rev-erbA confirm	others
COc1ccc(C(=O)Nc2nc3ccc(S(C)(=O)=O)cc3s2)cc1	-1	7	2	27*	7	10	11
CCOC(=O)/C(C#N)=C/Nc1cc(OC)ccc1OC	-2	2	3	1	3	-6	/
COc1cc(/C=C2\SC(=S)N(N3CCOCC3)C2=O)ccc1O	-9	2	-1	-18	-1	5	/
Cc1sc2ncnc(SCC(=O)NC(=O)c3cccn3C)c2c1C	1	-3	0	39*	0	1	25*
CCc1nc2c(OCC3COc4ccccc4O3)cccn2c1N(C)C(=O)c1cccs1 (stereo not drawn)	-7	-2	1	2	-4	6	/
Cc1cccc2cc(C(c3nnnn3Cc3ccccc3)N3CCN(c4ccccc4)CC3)c(=O)[nH]c12 (stereo not drawn)	-11	8	0	185*	-7	4	143*	RORg counter=>40
CCOC(=O)c1c(NC(=O)C2CCCO2)sc(C(=O)OC(C)(C)C)c1C (stereo not drawn)	-5	10	1	46*	7	5	31*
Fc1cccc2sc(Nc3nc4ccccc4s3)nc12	-3	-4	2	40*	1	11	35*	RORg counter=>40
Clc1ccc(-c2ccc(/C=N/Nc3nncc(-c4ccccc4)n3)o2)cc1	-1	16	-1	3	-2	-8	/
Cc1cc(-c2ccc(C(C)C)c(S(=O)(=O)N3CCN(c4ccccc4)CC3)c2)on1	-2	7	1	0	1	4	/
COC(=O)c1c(NC(=O)C2Cc3ccccc3C(=O)O2)sc2c1CCCC2 (stereo not drawn)	-4	-17	-1	50*	2	-19	22*
CCN(CC)c1ccc(/C=C(\C#N)C(N)=S)cc1	-5	11	0	76*	8	12	64*	RORg counter=>40
CCN(CC)c1ccc2c(c1)OC(N)=C(C#N)C2c1cccnc1 (stereo not drawn)	1	-14	0	53*	-53	-3	48*
COc1ccc(-c2nsc3c(N4CCCCC4)ncnc23)cc1	-1	-1	1	20*	5	-2	1
CCc1c(C)sc(NC(=O)C2CC(c3c(F)cccc3Cl)=NO2)c1C#N (stereo not drawn)	-1	3	-1	0	7	3	/
OC(c1cccnc1)c1nc(-c2cccc(F)c2)cs1 (stereo not drawn)	-1	14	0	8	-3	-9	/
Cn1c(=O)c2[nH]c(SCC(=O)N3CCN(c4cccc(C(F)(F)F)c4)CC3)nc2n(C)c1=O	/	/	/	-1	-4	/	/
CCOc1cc(N2CCOCC2)c(OCC)cc1NC(=O)c1ccc(OC)cc1	-3	-17	0	-1	-1	4	/
COc1ccc(-c2c(C#N)c(C)nc3c2C(=O)c2ccccc2-3)cc1	-3	-2	0	151*	0	2	122*
CCOC(=O)COc1c(Cl)cc(C2NC(=S)NC(c3ccccc3)=C2C(C)=O)cc1OCC (stereo not drawn)	-10	4	0	34*	9	9	31*	RORg counter=>40
C=C1CC2C3C=C(C)C4=CC(=O)CC[C@]4(C)C3CC[C@]2(C)[C@@]1(OC(C)=O)C(C)=O (stereo partly drawn)	/	/	/	1	/	/	/
Cc1cc(-n2c(=O)[nH]c(=O)n(C)c2=O)ccc1Oc1ccc(SC(F)(F)F)cc1	/	/	/	0	/	/	/
CCc1sc(C(=O)Nc2ccc(N3CCOCC3)cc2)cc1C	-2	-6	0	5	1	7	/
CCCSc1ncnc2c1oc1ccccc12	-3	/	/	-2	/	/	/
CS(=O)(=O)NCCNc1cc(Cl)ccc1[N+](=O)[O-]	-3	-16	2	17*	13	11	6
SMILES	MsrA act	ASAP1 GAP inh	MsrA inh	NR1D1 modulator	HGIII-sPLA2 inh	ARFGAP1 inhibitor	Rev-erbA confirm	others
CCCC(=O)N=c1sc2c(OC)ccc(OC)c2n1C	-7	-15	1	40*	-3	1	17
CCc1cc2cc(C)cc(C)c2nc1SCC(=O)Nc1cc(C)on1	-3	-10	-2	10	1	6	/
CCNC(=O)N(C)[C@H]1C[C@H]2c3[nH]c4cccc(-c5ccc6c(c5)OCO6)c4c3CCN2C[C@H]1[C@H](C)O	/	/	/	-1	-10	/	/
COC1=C(N)C(=O)c2nc(C)ccc2C1=O	-1	18	1	-1	-1	21	/
O=C(NCC1CCCO1)c1nn2c(C(F)(F)F)cc(-c3cccs3)nc2c1Br (stereo not drawn)	-3	11	0	26*	7	11	18*
CS(=O)(=O)c1ccc2nc(NC(=O)c3ccccc3Cl)sc2c1	-1	4	0	2	1	-5	/
COc1cc(OC)c(N(C)S(=O)(=O)c2cccc(C(=O)OCc3c(C)noc3C)c2)cc1Cl	-5	11	2	23*	-16	-2	37*	RORg counter=i
CCN1C(=O)[C@H]2[C@@H](c3ccc(-c4cc(C(C)=O)cs4)cc3)N3CCCC[C@@]3(C(=O)OC)[C@H]2C1=O	-5	9	2	30*	-7	8	21*
Cc1cc(C)cc(NC(=S)/C(=C(\[O-])c2ccc(Cl)cc2Cl)[n+]2ccc(C(C)(C)C)cc2)c1	-5	-7	1	36*	1	-1	31*	RORg counter=7.9*
Cc1c(Br)ccc(NC(=O)Cn2nc(-c3cccs3)ccc2=O)c1C	-2	-1	-1	50*	-5	-6	42*	RORg counter=>40
CCOC(=O)Nc1ccc2c(COC(=O)CN(C)S(=O)(=O)c3ccc(C)cc3)cc(=O)oc2c1	-7	0	-1	46*	-6	8	14
COc1ccccc1-c1ccc2c(c1)C(C)(Cc1cccc(C#N)c1)C(=O)N2 (stereo not drawn)	0	-2	0	46*	-17	-7	43*	RORg counter=>40
COc1ccc(-c2noc(COc3ccc4ccccc4c3Br)n2)cc1OC	3	2	0	29*	2	-5	17*
COc1ccc(C)cc1S(=O)(=O)Nc1cccc(C)c1	0	7	0	6	2	-6	/
Cc1cc(-c2ccccc2)nc2oc3c(c12)NC(=O)CN(c1ccccc1)C3=O	-3	-8	1	23*	0	8	35*	RORg counter=1.1*
Cn1c(N)c(C(=O)COC(=O)C2(c3ccccc3F)CCCC2)c(=O)n(C)c1=O	1	2	0	19*	-11	-1	-4
FC(F)(F)c1ccccc1Cc1c(-c2cccc(Cl)c2)nc2c3ccccc3ccn12	-2	7	1	0	-3	-8	/

Screening data: PubChem BioAssay, several laboratories
